Reference: ChEMBL document CHEMBL2046427, “Nonhematotoxic naphthalene diimide modified by polyamine: synthesis and biological evaluation” (J Med Chem, 2012)
Activity calls are given as the source filed them. The rule behind the calls is not given here.

Experiments:
MDA-MB-231 = experiment: Cytotoxicity against human MDA-MB-231 cells after 48 hrs by MTT assay; assay type: functional, cell-based; conditions: MDA-MB-231, 48 h
Outline: (§1)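 MTT conversion assay at 37 °C, 5% CO₂. […] Inhibition relative to untreated cells as 100%; IC50 by linear regression, mean of three independent experiments.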

HepG2 [1] = experiment: Cytotoxicity against human HepG2 cells after 48 hrs by MTT assay; assay type: functional, cell-based; conditions: HepG2, 48 h; outline: as §1
K562 = experiment: Cytotoxicity against human K562 cells after 48 hrs by MTT assay; assay type: functional, cell-based; conditions: K562, 48 h; outline: as §1
HCT-116 = experiment: Cytotoxicity against human HCT116 cells after 48 hrs by MTT assay; assay type: functional, cell-based; conditions: HCT-116, 48 h; outline: as §1
HepG2 [2] = experiment: Cytotoxicity against human HepG2 cells assessed as acruement in lysosomal mass/pH at 1 to 30 uM after 48 hrs by fluorescence-based high-content screening assay; assay type: functional, cell-based
Outline: (§2)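 HepG2 seeded 5 × 10³/well; after 12 h treated at 1, 5, 10, 15 and 30 μM for 48 h. Multiparameter cytotoxicity kit staining imaged by high-content screening: Hoechst 33342 for nuclear morphology, permeability dye (green nuclei) for membrane integrity, mitochondrial potential dye, and a weak-base dye for lysosomal mass/pH.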

HepG2 [3] = experiment: Cytotoxicity against human HepG2 cells assessed as cell nuclear shrinkage at 1 to 30 uM after 48 hrs by Hoechst 33342-based fluorescence-based high-content screening assay; assay type: functional; outline: as §2
HepG2 [4] = experiment: Cytotoxicity against human HepG2 cells assessed as mitochondrial permeability augmentation at 1 to 30 uM after 48 hrs by fluorescence-based high-content screening assay; assay type: functional, cell-based; outline: as §2
HepG2 [5] = experiment: Cytotoxicity against human HepG2 cells assessed as decrease in mitochondrial membrane potential at 1 to 30 uM after 48 hrs by fluorescence-based high-content screening assay; assay type: functional, cell-based; outline: as §2
HepG2 [6] = experiment: Cytotoxicity against human HepG2 cells assessed as decrease in mitochondrial membrane potential after 48 hrs by fluorescence-based high-content screening assay; assay type: functional, cell-based; outline: as §2
HepG2 [7] = experiment: Cytotoxicity against human HepG2 cells assessed as mitochondrial permeability augmentation after 48 hrs by fluorescence-based high-content screening assay; assay type: functional, cell-based; outline: as §2
HepG2 [8] = experiment: Cytotoxicity against human HepG2 cells assessed as acruement in lysosomal mass/pH after 48 hrs by fluorescence-based high-content screening assay; assay type: functional, cell-based; outline: as §2
HepG2 [9] = experiment: Cytotoxicity against human HepG2 cells assessed as cell nuclear shrinkage after 48 hrs by Hoechst 33342-based fluorescence-based high-content screening assay; assay type: functional; outline: as §2

In the case of `NCCCCNCCCCNCCCCN1C(=O)c2ccc3c4c(ccc(c24)C1=O)C(=O)N(CCCCNCCCCNCCCCN)C3=O`, the IC50 (MDA-MB-231) is reported as greater than 50 µM, the IC50 (HepG2 [1]) is reported as greater than 50 µM and the IC50 (K562) is reported as 28 µM.

`NCCCNCCCNCCCN1C(=O)c2ccc(-c3ccc4c(c3)C(=O)N(CCCNCCCNCCCN)C4=O)cc2C1=O` was tested, and the IC50 (MDA-MB-231) was greater than 50 µM, the IC50 (HepG2 [1]) was greater than 50 µM and the IC50 (HCT-116) was greater than 50 µM.

In the case of `NCCCNCCCCNCCCN1C(=O)c2ccc(-c3ccc4c(c3)C(=O)N(CCCNCCCCNCCCN)C4=O)cc2C1=O`, the IC50 (MDA-MB-231) is reported as greater than 50 µM and the IC50 (HepG2 [1]) is reported as greater than 50 µM.

With `NCCCCNCCCCNCCCCN1C(=O)c2ccc(-c3ccc4c(c3)C(=O)N(CCCCNCCCCNCCCCN)C4=O)cc2C1=O` the Activity (HepG2 [2]) was “inactive”, the IC50 (MDA-MB-231) was greater than 50 µM and the Activity (HepG2 [3]) was “inactive”. The IC50 (HepG2 [1]) was greater than 50 µM, the Activity (HepG2 [4]) was “inactive” and the IC50 (HCT-116) was greater than 50 µM. For the same compound, the Activity (HepG2 [5]) was “inactive”.

In the case of `NCCCCNCCCCN1C(=O)c2cccc3c(-c4ccccc4)ccc(c23)C1=O`, the IC50 (MDA-MB-231) is reported as 19.2 µM, the IC50 (HepG2 [1]) is reported as 17.1 µM and the IC50 (K562) is reported as 14.4 µM.

For `NCCCNCCCN1C(=O)c2ccc3c4c(ccc(c24)C1=O)C(=O)N(CCCNCCCN)C3=O`, the IC50 (MDA-MB-231) was 2.95 µM, the IC50 (HepG2 [1]) was 2.83 µM and the IC50 (K562) was 1.01 µM. The IC50 (HCT-116) was 5.02 µM.

With `NCCCCNCCCCN1C(=O)c2ccc3c4c(ccc(c24)C1=O)C(=O)N(CCCCNCCCCN)C3=O` the IC50 (MDA-MB-231) was 27.6 µM, the IC50 (HepG2 [1]) was 43.8 µM and the IC50 (K562) was 41 µM.

For `NCCCCNCCCCNCCCCN1C(=O)c2cccc3c(-c4ccccc4)ccc(c23)C1=O`, the IC50 (MDA-MB-231) was 19.1 µM, the IC50 (HepG2 [1]) was 32.1 µM and the IC50 (K562) was 14.2 µM.

`NCCCNCCCCN1C(=O)c2ccc3c4c(ccc(c24)C1=O)C(=O)N(CCCCNCCCN)C3=O` was tested, and the IC50 (MDA-MB-231) was 20.2 µM, the IC50 (HepG2 [1]) was 33.3 µM and the IC50 (K562) was 21.2 µM.

Work on `NCCCNCCCNCCCN1C(=O)c2ccc3c4c(ccc(c24)C1=O)C(=O)N(CCCNCCCNCCCN)C3=O` yielded an IC50 (MDA-MB-231) of 18 µM, an IC50 (HepG2 [1]) of 48.5 µM and an IC50 (K562) of 21.2 µM.

In the case of `CN(C)CCN1C(=O)c2cccc3c(-c4ccccc4)ccc(c23)C1=O`, the Activity (HepG2 [6]) is reported as “Dose-dependent effect”, the Activity (HepG2 [7]) is reported as “Dose-dependent effect” and the IC50 (MDA-MB-231) is reported as 39.2 µM. The Activity (HepG2 [8]) was “Dose-dependent effect”, the IC50 (HepG2 [1]) was 37 µM and the IC50 (K562) was greater than 50 µM. For the same compound, the Activity (HepG2 [9]) was “Dose-dependent effect”.

For `NCCCNCCCNCCCN1C(=O)c2cccc3c(-c4ccccc4)ccc(c23)C1=O`, the IC50 (MDA-MB-231) was 14.6 µM, the IC50 (HepG2 [1]) was 15.6 µM and the IC50 (K562) was 14.4 µM.

`NCCCNCCCCNCCCN1C(=O)c2cccc3c(-c4ccccc4)ccc(c23)C1=O` showed an IC50 (MDA-MB-231) of 14.5 µM, an IC50 (HepG2 [1]) of 15.8 µM and an IC50 (K562) of 14.2 µM.
